Data on 6 molecules can be found in paper PMC5652008 (EBioMedicine, 2017).

pIC50: −log10 of the molar value. Square brackets hold non-standard residues; d marks the D form. Peptide text beside a SMILES is read from it. * marks the point of attachment. Succinyl(4-O-cholesteryl) = CC(C)CCC[C@@H](C)[C@H]1CC[C@H]2[C@@H]3CC=C4C[C@@H](OC(=O)CCC(=O)*)CC[C@]4(C)[C@H]3CC[C@]12C; Sta = CC(C)C[C@H](N)[C@@H](O)CC(=O)O Where only a bound is given, the exact number is not on record here.

For one series, the target named is BACE1 (Homo sapiens, UniProt P56817). In words: Cell-based Aβ lowering IC50 assay. The procedure, abridged:
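Test compounds, free or Brain Shuttle-coupled, added in serial dilutions to HEK293 cells stably expressing wild-type human APP695, grown in Iscove's medium with 10% FBS to ~80% confluency. Construct dilution buffers served as control. Overnight at 37 °C, 5% CO2. Supernatant Aβ40 read by AlphaLISA: acceptor beads 1 h, then streptavidin donor beads 30 min, both at RT; emission at 615 nm. Compared with vehicle-treated cells; mean ± SEM.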

Another series can be described thus: Thermodynamic. Format: physicochemical. Conditions: phosphate buffer. The procedure, abridged:
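Equilibrium solubility measured in 0.05 M phosphate buffer, pH 6.5.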

Where [1] appears, read: pH 6.5, Solubility pH 6.5, Table 1, phosphate buffer 0.05 M.

Chain of BACE1 (P56817 46-501): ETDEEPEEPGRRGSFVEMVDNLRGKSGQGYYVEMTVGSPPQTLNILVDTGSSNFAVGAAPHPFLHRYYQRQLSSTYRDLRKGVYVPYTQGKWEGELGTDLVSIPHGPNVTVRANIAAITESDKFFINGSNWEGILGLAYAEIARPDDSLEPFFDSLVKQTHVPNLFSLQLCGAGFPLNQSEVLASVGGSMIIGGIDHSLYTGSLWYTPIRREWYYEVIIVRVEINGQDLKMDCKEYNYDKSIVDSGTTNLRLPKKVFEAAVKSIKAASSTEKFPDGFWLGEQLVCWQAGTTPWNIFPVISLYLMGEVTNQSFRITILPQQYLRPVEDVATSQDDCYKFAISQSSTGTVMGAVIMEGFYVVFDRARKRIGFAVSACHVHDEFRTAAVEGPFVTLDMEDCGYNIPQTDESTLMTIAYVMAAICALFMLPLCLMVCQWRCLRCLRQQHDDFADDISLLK

In turn, `CC(C)C[C@H](NC(=O)[C@H](CC(N)=O)NC(=O)[C@@H](NC(=O)[C@@H](N)CCC(=O)O)C(C)C)[C@@H](O)CC(=O)N[C@H](C(=O)N[C@@H](C)C(=O)N[C@@H](CCC(=O)O)C(=O)N1CCC[C@@H]1C(=O)N[C@@H](CCCCN)C(N)=O)C(C)C` [Pep#2, Glu-Val-Asn-Sta-Val-Ala-Glu-DPro-Lys-NH2] (H-EVN[Sta]VAE[dP]K-NH2; N-terminus assumed) showed a pIC50 at BACE1 of less than 4.40.
Same read-out and setting: with `CC[C@H](C)[C@H](NC(=O)[C@H](Cc1ccccc1)NC(=O)[C@H](Cc1ccc(O)cc1)NC(=O)[C@@H]1CCCN1C(=O)[C@H](Cc1ccc(O)cc1)NC(C)=O)C(=O)N1CCC[C@H]1C(=O)N[C@@H](CC(C)C)C(N)=O` [Pep#5, Ac-Tyr-Pro-Tyr-Phe-Ile-Pro-Leu-NH2] the figure was less than 4.40.
In the case of `CC[C@H](C)[C@H](NC(=O)[C@H](Cc1ccccc1)NC(=O)[C@H](Cc1ccc(O)cc1)NC(=O)[C@@H]1CCCN1C(=O)[C@@H](N)Cc1ccc(O)cc1)C(=O)N1CCC[C@H]1C(=O)N[C@H](CCCCN)C(=O)NCC(=O)N[C@H](CCCCN)C(=O)NCC(=O)N[C@@H](CCC(=O)O)C(=O)N[C@H](C(=O)N[C@@H](CC(N)=O)C(=O)N[C@@H](CC(C)C)[C@@H](O)CC(=O)N[C@H](C(=O)N[C@@H](C)C(=O)N[C@@H](CCC(=O)O)C(=O)N1CCC[C@@H]1C(=O)N[C@@H](CCCCNC(=O)CCC(=O)O[C@H]1CC[C@@]2(C)C(=CC[C@H]3[C@@H]4CC[C@H]([C@H](C)CCCC(C)C)[C@@]4(C)CC[C@@H]32)C1)C(N)=O)C(C)C)C(C)C` [Pep#9, Tyr-Pro-Tyr-Phe-Ile-Pro-DLys-Gly-DLys-Gly-Glu-Val-Asn-Sta-Val-Ala-Glu-DPro-Lys(Chol'ester’)-NH2], in “Thermodynamic” (setting [1]), the thermodynamic solubility is more than 718 µg/mL.
`CC[C@H](C)[C@H](NC(=O)[C@H](Cc1ccccc1)NC(=O)[C@H](Cc1ccc(O)cc1)NC(=O)[C@@H]1CCCN1C(=O)[C@@H](N)Cc1ccc(O)cc1)C(=O)N1CCC[C@H]1C(=O)N[C@@H](C)C(=O)NCC(=O)N[C@H](CCCCN)C(=O)NCC(=O)N[C@@H](CCC(=O)O)C(=O)N[C@H](C(=O)N[C@@H](CC(N)=O)C(=O)N[C@@H](CC(C)C)[C@@H](O)CC(=O)N[C@H](C(=O)N[C@@H](C)C(=O)N[C@@H](CCC(=O)O)C(=O)N1CCC[C@@H]1C(=O)N[C@@H](CCCCNC(=O)CCC(=O)O[C@H]1CC[C@@]2(C)C(=CC[C@H]3[C@@H]4CC[C@H]([C@H](C)CCCC(C)C)[C@@]4(C)CC[C@@H]32)C1)C(N)=O)C(C)C)C(C)C` [Pep#10, Tyr-Pro-Tyr-Phe-Ile-Pro-Ala-Gly-DLys-Gly-Glu-Val-Asn-Sta-Val-Ala-Glu-DPro-Lys(Chol'ester’)-NH2] (H-YPYFIPAG[dK]GEVN[Sta]VAE[dP]K(Succinyl(4-O-cholesteryl))-NH2; N-terminus assumed) gave a thermodynamic solubility in the series “Thermodynamic” (pH 6.5) of more than 2450 µg/mL.
As for “Ac-YPYFLPISAK-NH2 [Pep#6, Ac-Tyr-Pro-Tyr-Phe-Leu-Pro-Ile-Ser-Ala-Lys-NH2, reference compound]”, the negative logarithm of the IC50 (pIC50) against BACE1 is less than 4.40.
Regarding `CC[C@H](C)[C@H](NC(=O)[C@H](Cc1ccccc1)NC(=O)[C@H](Cc1ccc(O)cc1)NC(=O)[C@@H]1CCCN1C(=O)[C@@H](N)Cc1ccc(O)cc1)C(=O)N1CCC[C@H]1C(=O)N[C@@H](CC(C)C)C(=O)NCC(=O)NCC(=O)NCC(=O)N[C@@H](CCC(=O)O)C(=O)N[C@H](C(=O)N[C@@H](CC(N)=O)C(=O)N[C@@H](CC(C)C)[C@@H](O)CC(=O)N[C@H](C(=O)N[C@@H](C)C(=O)N[C@@H](CCC(=O)O)C(=O)N1CCC[C@@H]1C(=O)N[C@@H](CCCCNC(=O)CCC(=O)O[C@H]1CC[C@@]2(C)C(=CC[C@H]3[C@@H]4CC[C@H]([C@H](C)CCCC(C)C)[C@@]4(C)CC[C@@H]32)C1)C(N)=O)C(C)C)C(C)C` [Pep#7, Tyr-Pro-Tyr-Phe-Ile-Pro-Leu-Gly-Gly-Gly-Glu-Val-Asn-Sta-Val-Ala-Glu-DPro-Lys(Chol'ester’)-NH2], the thermodynamic solubility in the series “Thermodynamic” (setting [1]) is less than 1 µg/mL.

What is called pIC50 is −log10 of the IC50, conventionally taken in molar units. A high value points to a small IC50. What is called thermodynamic solubility is the concentration in solution at equilibrium with solid.
